Columns and labels:
Type in all cases: functional, organism-based
Settings in all cases: Microsome
[1] = species on record: Mus musculus; experiment: The percent recovery of the addedglycolipid (100 ug) with the liposomes in Mice at 5% w/w of the compound
How it was run: (§1)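 Glycolipid (0–50 μg; 5, 10 or 50% w/w) incubated with sonicated [3H]cholesteryl oleate-labeled egg PC liposomes (100 μg phospholipid) for 30 min at 37 °C. Incorporated and free glycolipid separated by FPLC on Superose-6 or Sephacryl S-1000, PBS pH 7.4 eluent, 50 μL/min. Galactose content of fractions measured by galactose oxidase assay. Recovery is given as percent of added glycolipid eluting with liposomes. Mean ± variation, n = 2.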

[2] = tested on: Mus musculus; experiment: Uptake by the liver liposomes upon intravenous injection in Mice at 50% w/w (n = 2)
How it was run: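 Optional asialofetuin preinjection (50 mg/kg) given 1 min before. Liver lobules and blood sampled over time. At 30 min, liver 3H is expressed as % injected dose, corrected for serum radioactivity. Mean ± variation of two experiments.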

[3] = species on record: Mus musculus; experiment: The percent recovery of the addedglycolipid (100 ug) with the liposomes in Mice at 50% w/w (n = 2); how it was run: as §1
[4] = species on record: Mus musculus; experiment: The percent recovery of the addedglycolipid (100 ug) with the liposomes in Mice at 5% w/w (n = 2); how it was run: as §1
[5] = species on record: Mus musculus; experiment: The percent recovery of the addedglycolipid (100 ug) with the liposomes in Mice at 10% w/w (n = 2); how it was run: as §1

SMILES | Recovery [1] [%] | Uptake [2] [%] | Recovery [3] [%] | Recovery [4] [%] | Recovery [5] [%]
CCCCCCCC/C=C\CCCCCCCC(=O)O[C@H]1CC[C@@]2(C)C(=CC[C@H]3[C@@H]4CC[C@H](C(C)CCC(=O)NCCCC(=O)NCC(=O)NC(COCCC(=O)NCCCNC(=O)CCCCO[C@@H]5O[C@H](CO)[C@H](O)[C@@H](O)[C@H]5O)(COCCC(=O)NCCCNC(=O)CCCCO[C@@H]5O[C@H](CO)[C@H](O)[C@@H](O)[C@H]5O)COCCC(=O)NCCCNC(=O)CCCCO[C@@H]5O[C@H](CO)[C@H](O)[C@@H](O)[C@H]5O)[C@@]4(C)CC[C@@H]32)C1 (stereo partly specified) | 100 |  |  |  | 
CCCCCCCC/C=C\CCCCCCCC(=O)O[C@H]1CC[C@@]2(C)C(CC[C@H]3[C@@H]4CC[C@H](C(C)CCC(=O)NCCCC(=O)NCC(=O)NC(COCCC(=O)NCCCNC(=O)CCCCO[C@@H]5O[C@H](CO)[C@H](O)[C@@H](O)[C@H]5O)(COCCC(=O)NCCCNC(=O)CCCCO[C@@H]5O[C@H](CO)[C@H](O)[C@@H](O)[C@H]5O)COCCC(=O)NCCCNC(=O)CCCCO[C@@H]5O[C@H](CO)[C@H](O)[C@@H](O)[C@H]5O)[C@@]4(C)CC[C@@H]32)C1 (stereo partly specified) |  | 83.5 | 59.4 | 100 | 96.5
CCCCCCCC/C=C\CCCCCCCC(=O)O[C@H]1CC[C@@]2(C)C(=CC[C@H]3[C@@H]4CC[C@H](C(C)C(=O)NCCCC(=O)NCC(=O)NC(COCCC(=O)NCCCNC(=O)CCCCO[C@@H]5O[C@H](CO)[C@H](O)[C@@H](O)[C@H]5O)(COCCC(=O)NCCCNC(=O)CCCCO[C@@H]5O[C@H](CO)[C@H](O)[C@@H](O)[C@H]5O)COCCC(=O)NCCCNC(=O)CCCCO[C@@H]5O[C@H](CO)[C@H](O)[C@@H](O)[C@H]5O)[C@@]4(C)CC[C@@H]32)C1 (stereo partly specified) | 100 |  |  |  | 

Reference: ChEMBL document CHEMBL1132583, “Design and synthesis of novel amphiphilic dendritic galactosides for selective targeting of liposomes to the hepatic asialoglycoprotein receptor” (J Med Chem, 1999)
